53 compounds from the M2OR odorant receptor database can be followed below.

Conditions in all cases: stereoisomer not certain
For one test, the target named is T1, Or5p57 (Mus musculus) (UniProt Q8VEZ0).
T1 sequence (whole entry): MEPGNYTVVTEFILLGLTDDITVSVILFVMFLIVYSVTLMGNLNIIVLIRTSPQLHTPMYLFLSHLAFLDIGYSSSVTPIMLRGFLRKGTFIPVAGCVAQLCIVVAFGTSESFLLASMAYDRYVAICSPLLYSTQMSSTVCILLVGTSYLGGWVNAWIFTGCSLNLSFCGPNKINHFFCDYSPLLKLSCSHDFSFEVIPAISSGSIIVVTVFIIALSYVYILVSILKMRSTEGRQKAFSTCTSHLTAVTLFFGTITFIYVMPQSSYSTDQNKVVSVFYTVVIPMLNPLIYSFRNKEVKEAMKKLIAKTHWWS
Summed up:
(§1)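 Each entry records the cell line, G-protein, co-transfected protein and tags used. Methods varied with the source, often transient luciferase assays in mammalian cell lines. A receptor–molecule pair is called responsive (active) if the original authors judged its signal statistically different from baseline and non-responsive (inactive) otherwise.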

The target in another test is T2, Or5p80 (Mus musculus) (UniProt Q8VG42).
T2 sequence (whole entry): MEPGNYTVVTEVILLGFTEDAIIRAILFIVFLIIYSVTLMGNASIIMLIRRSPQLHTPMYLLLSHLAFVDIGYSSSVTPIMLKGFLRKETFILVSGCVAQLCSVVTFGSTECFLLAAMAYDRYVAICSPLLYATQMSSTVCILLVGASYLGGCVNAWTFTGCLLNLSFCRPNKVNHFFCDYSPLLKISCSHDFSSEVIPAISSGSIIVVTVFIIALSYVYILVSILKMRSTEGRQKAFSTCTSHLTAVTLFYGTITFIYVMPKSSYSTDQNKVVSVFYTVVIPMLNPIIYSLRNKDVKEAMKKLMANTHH
Summed up:
as §1

The target of the next test is T3, Or7a40 (Mus musculus) (UniProt Q9JHB2).
T3 sequence (whole entry): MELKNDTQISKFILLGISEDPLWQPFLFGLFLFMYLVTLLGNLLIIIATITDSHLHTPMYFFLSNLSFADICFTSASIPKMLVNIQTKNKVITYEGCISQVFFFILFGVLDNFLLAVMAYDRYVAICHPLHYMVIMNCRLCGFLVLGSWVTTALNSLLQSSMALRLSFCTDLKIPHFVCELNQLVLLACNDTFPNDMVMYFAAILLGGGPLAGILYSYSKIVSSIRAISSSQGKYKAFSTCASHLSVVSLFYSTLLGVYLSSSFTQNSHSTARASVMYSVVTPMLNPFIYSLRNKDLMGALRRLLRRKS
Put shortly:
as §1

Another test has as its system Q8N628 T20A L289V. Put shortly: as §1
A further test relates to Q8NGC2 A119T. Summed up:
as §1

For a further test, the system named is Q8NGH7 D88N. Put shortly:
as §1

The target of a further test is Or8b3 (Mus musculus) (UniProt Q60886). Summed up:
as §1

In another test the test system is Q8VF87 A279V. Put shortly:
as §1

The next test deals with Q8VF87 E162D. Put shortly:
as §1

Another test has as its system Q8VF87 I202L. Summed up:
as §1

Chain of Or8b3 (Mus musculus) (Q60886 whole entry): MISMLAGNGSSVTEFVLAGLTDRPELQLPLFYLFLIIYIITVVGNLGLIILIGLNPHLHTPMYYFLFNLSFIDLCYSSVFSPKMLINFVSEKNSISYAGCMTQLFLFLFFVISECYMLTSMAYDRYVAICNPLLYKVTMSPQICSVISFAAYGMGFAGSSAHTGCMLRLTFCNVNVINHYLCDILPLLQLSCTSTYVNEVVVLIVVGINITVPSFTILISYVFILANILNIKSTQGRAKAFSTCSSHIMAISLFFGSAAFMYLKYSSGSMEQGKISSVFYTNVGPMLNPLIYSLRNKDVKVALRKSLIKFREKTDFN

For `O=C(O)CCCCCC(=O)O`, in the test with Or5p57 (Mus musculus), the “odorant receptor agonist call” value was “inactive”.

As to `CCCCCCCCO`, the “odorant receptor agonist call” value with Or5p57 (Mus musculus), with Or5p80 (Mus musculus) and in the test with Or7a40 (Mus musculus) was “inactive” throughout.

On to `c1ccccc1`, for which the “odorant receptor agonist call” value with Or5p80 (Mus musculus) and with Or7a40 (Mus musculus) was “inactive” throughout.

With `CCCCCC(=O)CC`, the “odorant receptor agonist call” value with Or5p80 (Mus musculus) and with Or7a40 (Mus musculus) was “inactive” each time.

For `O=C([O-])CCCCCCC(=O)[O-].[H+].[H+]`, in the test with Or5p57 (Mus musculus), the “odorant receptor agonist call” value was “inactive”.

As to `O=C([O-])CCCCCCCC(=O)[O-].[H+].[H+]`, in the test with Or5p57 (Mus musculus), the “odorant receptor agonist call” value was “inactive”.

Regarding `O=C(c1ccccc1)c1ccccc1`, the “odorant receptor agonist call” value in the test with Or5p80 (Mus musculus) and in the test with Or7a40 (Mus musculus) was “inactive” in each case.

On to `CC(=O)Oc1ccccc1`, for which the “odorant receptor agonist call” value with Or5p80 (Mus musculus) and with Or7a40 (Mus musculus) was “inactive” in each case.

Regarding `CCCCC(=O)O`, the “odorant receptor agonist call” value with Or5p57 (Mus musculus), with Or5p80 (Mus musculus) and with Or7a40 (Mus musculus) was “inactive” in each case.

As for `O=C([O-])CCCCC(=O)[O-].[H+].[H+]`, the “odorant receptor agonist call” value in the test with Or5p57 (Mus musculus) was “inactive”.

With `CCCCCCCC(=O)[O-].[H+]`, the “odorant receptor agonist call” value in the test with Or5p57 (Mus musculus), with Or5p80 (Mus musculus) and in the test with Or7a40 (Mus musculus) was “inactive” throughout.

For the compound `CCCCCCO`, the “odorant receptor agonist call” value in the test with Or5p57 (Mus musculus) is “active”. Also, the “odorant receptor agonist call” value with Or5p80 (Mus musculus) and with Or7a40 (Mus musculus) was “inactive” each time.

Consider `CCCCCCCCCC(=O)[O-].[H+]`, for which the “odorant receptor agonist call” value in the test with Or5p80 (Mus musculus) and with Or7a40 (Mus musculus) was “inactive” throughout.

`CC(C)=CCCC(C)CCO` (configuration not stated): the “odorant receptor agonist call” value in the test with Or5p80 (Mus musculus) and in the test with Or7a40 (Mus musculus) was “inactive” each time.

Consider `CC12CCC(CC1=O)C2(C)C` (configuration not stated), for which the “odorant receptor agonist call” value in the test with Or5p80 (Mus musculus) and with Or7a40 (Mus musculus) was “inactive” throughout.

With `O=C(O)CCCBr`, the “odorant receptor agonist call” value with Or5p57 (Mus musculus) was “inactive”.

For the compound `CCCCC(C)=O`, the “odorant receptor agonist call” value with Or5p80 (Mus musculus) and with Or7a40 (Mus musculus) was “inactive” in each case.

As to `CCCCCO`, the “odorant receptor agonist call” value with Or5p57 (Mus musculus), in the test with Or5p80 (Mus musculus) and in the test with Or7a40 (Mus musculus) was “inactive” in each case.

With `CCCCC(=O)CC`, the “odorant receptor agonist call” value with Or5p80 (Mus musculus) and with Or7a40 (Mus musculus) was “inactive” in each case.

Turning to `CCCCCCCCS`, the “odorant receptor agonist call” value with Or5p80 (Mus musculus) and with Or7a40 (Mus musculus) was “inactive” each time.

Regarding `CCCCCCCCCO`, the “odorant receptor agonist call” value with Or5p57 (Mus musculus), in the test with Or5p80 (Mus musculus) and with Or7a40 (Mus musculus) was “inactive” throughout.

As to `O=C(O)CCCCBr`, the “odorant receptor agonist call” value with Or5p57 (Mus musculus) is “inactive”.

For `O=C(O)CCCCCBr`, in the test with Or5p57 (Mus musculus), the “odorant receptor agonist call” value is “inactive”.

With `CCCCCCC(=O)[O-].[H+]`, the “odorant receptor agonist call” value with Or5p57 (Mus musculus), in the test with Or5p80 (Mus musculus) and with Or7a40 (Mus musculus) was “inactive” each time.

For `CCCCCCCCC(=O)O`, the “odorant receptor agonist call” value with Or5p57 (Mus musculus), in the test with Or5p80 (Mus musculus) and with Or7a40 (Mus musculus) was “inactive” each time.

`CCCCCCCO`: the “odorant receptor agonist call” value in the test with Or5p57 (Mus musculus) is “active”. The “odorant receptor agonist call” value with Or5p80 (Mus musculus) and with Or7a40 (Mus musculus) was “inactive” in each case.

As to `CCCCCCCCCS`, the “odorant receptor agonist call” value with Or5p80 (Mus musculus) and with Or7a40 (Mus musculus) was “inactive” throughout.

As for `CC(C)=CCCC(C)=CCO`, the “odorant receptor agonist call” value with Or5p80 (Mus musculus) and with Or7a40 (Mus musculus) was “inactive” each time.

As to `CCCCCCCCCCO`, the “odorant receptor agonist call” value with Or5p80 (Mus musculus) and in the test with Or7a40 (Mus musculus) was “inactive” throughout.

On to `CCCCOC=O`, for which the “odorant receptor agonist call” value in the test with Or5p80 (Mus musculus) and with Or7a40 (Mus musculus) was “inactive” in each case.

With `CCCCCOC(=O)CCCCC`, the “odorant receptor agonist call” value in the test with Or5p80 (Mus musculus) and with Or7a40 (Mus musculus) was “inactive” throughout.

As for `CCCC(=O)C(C)=O`, the “odorant receptor agonist call” value with Or5p80 (Mus musculus) and with Or7a40 (Mus musculus) was “inactive” in each case.

In the case of `CCCCCCC=CCCC=O`, the “odorant receptor agonist call” value in the test on Q8N628 T20A L289V, in the test on Q8NGC2 A119T and in the test with Q8NGH7 D88N was “inactive” in each case.

As for `CCOC(=O)C(C)C`, the “odorant receptor agonist call” value with Or5p80 (Mus musculus) and with Or7a40 (Mus musculus) was “inactive” in each case.

In the case of `CCCCOC(=O)C(C)OC(=O)CCC` (configuration not stated), the “odorant receptor agonist call” value with Or5p80 (Mus musculus) and with Or7a40 (Mus musculus) was “inactive” each time.

`CCC(=O)O`: the “odorant receptor agonist call” value with Or5p80 (Mus musculus) and with Or7a40 (Mus musculus) was “inactive” each time.

Regarding `CCC(=O)C(=O)CC`, the “odorant receptor agonist call” value with Or5p80 (Mus musculus) and in the test with Or7a40 (Mus musculus) was “inactive” each time.

On to `COc1cc(C(=O)O)ccc1O`, for which the “odorant receptor agonist call” value in the test with Or5p80 (Mus musculus) and with Or7a40 (Mus musculus) was “inactive” in each case.

Take `O=c1ccc2ccccc2o1`: the “odorant receptor agonist call” value with Or5p80 (Mus musculus) and with Or8b3 (Mus musculus) was “active” in each case. The “odorant receptor agonist call” value with Or7a40 (Mus musculus) is “inactive”.

Take `CCCCCC1=C(C)CCC1=O`: the “odorant receptor agonist call” value with Or5p80 (Mus musculus) was “inactive”. Further, the “odorant receptor agonist call” value with Or7a40 (Mus musculus) was “active”.

In the case of `C=CCOC(=O)CCCCCC`, the “odorant receptor agonist call” value with Or5p80 (Mus musculus) and with Or7a40 (Mus musculus) was “inactive” in each case.

As to `CCCCCCC(C)=O`, the “odorant receptor agonist call” value in the test with Or5p80 (Mus musculus) and in the test with Or7a40 (Mus musculus) was “inactive” throughout.

On to `CCCCCCCC(C)=O`, for which the “odorant receptor agonist call” value in the test with Or5p80 (Mus musculus) and with Or7a40 (Mus musculus) was “inactive” each time.

For the compound `CCCCCC=O`, the “odorant receptor agonist call” value in the test with Or5p80 (Mus musculus) and with Or7a40 (Mus musculus) was “inactive” throughout.

Regarding `CC(=O)OCc1ccccc1`, the “odorant receptor agonist call” value in the test with Or5p80 (Mus musculus) and with Or7a40 (Mus musculus) was “inactive” each time.

As for `CCC(C(=O)O)c1ccccc1` (configuration not stated), the “odorant receptor agonist call” value with Or5p80 (Mus musculus) and with Or7a40 (Mus musculus) was “inactive” each time.

Regarding `CCCC(C)=O`, the “odorant receptor agonist call” value with Or5p80 (Mus musculus) and with Or7a40 (Mus musculus) was “inactive” each time.

For the compound `O=C1Cc2ccccc2O1`, the “odorant receptor agonist call” value in the test with Or5p80 (Mus musculus) and with Or7a40 (Mus musculus) was “inactive” each time.

Consider `CCC(S)C(C)CO` (configuration not stated), for which the “odorant receptor agonist call” value in the test with Q8VF87 A279V, with Q8VF87 E162D and in the test with Q8VF87 I202L was “inactive” throughout.

With `O=C1CCOc2ccccc21`, the “odorant receptor agonist call” value with Or5p80 (Mus musculus), with Or7a40 (Mus musculus) and with Or8b3 (Mus musculus) was “inactive” each time.

On to `CCCCCCOC(C)=O`, for which the “odorant receptor agonist call” value with Or5p80 (Mus musculus) and with Or7a40 (Mus musculus) was “inactive” throughout.

As to `C=C(C)C1CCC(C)C(=O)C1` (configuration not stated), the “odorant receptor agonist call” value with Or5p80 (Mus musculus) and with Or7a40 (Mus musculus) was “inactive” each time.

In the case of `CC(=O)OCC=C(C)C`, the “odorant receptor agonist call” value in the test with Or5p80 (Mus musculus) and in the test with Or7a40 (Mus musculus) was “inactive” each time.
